14-3-3 Bad inh = disrupts binding of bovine 14-3-3 zeta to phospho-Bad peptide; P63103; TR-FRET 14-3-3zeta/Dy647-pBad peptide displacement, 1 h; inhibition, % at 21.7 µM; 220,000 tested, 0.71% active; AID 781;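 active means inhibition above about 70%, limit read from the data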
Target sequence (P63103 whole entry, looked up): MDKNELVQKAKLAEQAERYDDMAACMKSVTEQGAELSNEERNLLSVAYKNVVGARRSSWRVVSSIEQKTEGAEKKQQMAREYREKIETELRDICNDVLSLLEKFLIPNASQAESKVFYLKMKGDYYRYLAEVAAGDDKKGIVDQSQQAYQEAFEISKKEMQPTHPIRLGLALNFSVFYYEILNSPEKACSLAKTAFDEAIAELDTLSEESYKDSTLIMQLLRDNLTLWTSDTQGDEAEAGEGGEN
RBBP9 inhibitor = human RBBP9 hydrolase inhibition | 220,000 tested, 0.2% active | O75884 | recombinant RBBP9, FP-Rh probe fluorescence polarization | inhibition, % at 7.94 µM;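 active means inhibition above the campaign mean of all tested compounds plus 3 SD, cut at about 14% in these data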
Target sequence (O75884 whole entry, looked up): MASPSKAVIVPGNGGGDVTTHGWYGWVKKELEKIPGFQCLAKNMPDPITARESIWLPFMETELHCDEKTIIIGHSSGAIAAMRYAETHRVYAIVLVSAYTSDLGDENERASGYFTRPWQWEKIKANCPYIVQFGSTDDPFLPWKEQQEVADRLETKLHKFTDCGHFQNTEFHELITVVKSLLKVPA
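Test system – recombinant human RBBP9 · Input – RBBP9 2.5 µM in dispensing solution, pre-mixing · Medium – Tris buffer pH 8.0, NaCl, Pluronic · Schedule – preincubation 30 min plus labeling 45 min at 25 °C · Measured by – fluorescence polarization · Measure – % inhibition · Controls – DMSO and no-protein wells · Replicates – one well per compound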
EBV gp42 inh = inhibitors of Epstein-Barr virus glycoprotein 42 | AID 1085 | Q1HVG2 | Fluorescence polarization binding assay, mP read-out | 220,000 tested, 0.42% active | inhibition, % (tested at 21.74 µM); in the data active means inhibition above about 50%
Target sequence (Q1HVG2 whole entry, looked up): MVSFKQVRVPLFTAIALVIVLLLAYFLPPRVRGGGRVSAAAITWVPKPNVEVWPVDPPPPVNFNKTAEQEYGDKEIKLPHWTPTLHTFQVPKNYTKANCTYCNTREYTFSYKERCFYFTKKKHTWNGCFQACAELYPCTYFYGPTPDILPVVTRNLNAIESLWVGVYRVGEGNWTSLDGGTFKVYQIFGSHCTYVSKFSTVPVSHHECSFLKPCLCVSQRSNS
NCF1 inh = p47phox (human) inhibition; p47phox/p22phox peptide binding, fluorescence polarization, 2 h; 220,000 tested, 0.53% active; P14598; AID 1274; inhibition, % at 24.7 µM
WT yeast gro inh = growth inhibition of WT yeast, mitochondrial fusion screen; inhibition, % at 10 µM; 190,000 tested, 2.1% active; mitochondrial fusion phenotypic screen, WT strain; in the data active means inhibition above about 58%; tested in S. cerevisiae
eIF4E 4G PPI = blocks eIF4E binding to eIF4G. 220,000 tested, 0.37% active. TR-FRET eIF4E-eIF4GI(517-606) binding, 2 h. inhibition, % at 21.7 µM. P63073+Q04637
RBBP9 inh conf = confirmation of human RBBP9 inhibitors; shares compounds with RBBP9 inhibitor; recombinant RBBP9, FP-Rh probe fluorescence polarization; inhibition, % at 7.94 µM; 410 tested, 36% active;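 active means inhibition above the hit cutoff derived for the primary screen, cut at about 15% in these data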
Of the large screens only hits and unclear results are named; the others gave an inactive call (follow-up assays come after a bar, where shown). Sampled rows, rich in hits. Any-hit rate of the full collection: about 3.7%.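 How the source made its calls, unless noted: active means inhibition above about 30% (limit read from the data); inactive means the rest.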

Cc1ccc(C2N=C(N)Nc3nc(=O)c4ccccc4n32)cc1 (configuration not stated)	none (no result: WT yeast gro inh)
O=C1CCC(=O)N1c1ccc(-c2nc3sc4c(c3c(=O)o2)CCC4)cc1	RBBP9 inhibitor 15.0 (no result: WT yeast gro inh) | RBBP9 inh conf inactive
CCCCn1c(SCC(=O)NC2CC(C)(C)NC(C)(C)C2)nc2cc(S(N)(=O)=O)ccc21	none (no result: WT yeast gro inh)
O=C(Cn1c(=O)oc2cccnc21)Nc1ccccc1Oc1ccc(Cl)cc1Cl	none (no result: WT yeast gro inh)
O=C(Nc1cc(S(=O)(=O)N2CCOCC2)ccc1N1CCOCC1)c1ccc(Cl)nc1	none (no result: WT yeast gro inh)
N#C/C(C(N)=O)=c1/ccc2c(c1)N1C3=C(CCCC3)CC3CCCCC31N=2 (configuration not stated)	none
Cn1c(=O)c(NCCO)c2c3c(cccc31)C(=O)c1ccccc1-2	RBBP9 inhibitor 63.2 | RBBP9 inh conf 74.8
CCCC(CCC)C(=O)Nc1c[nH]c(=O)[nH]c1=O	RBBP9 inhibitor 16.7 | RBBP9 inh conf inactive
Oc1ccc(NC(=S)N=Nc2c(O)[nH]c3ccccc23)cc1	RBBP9 inhibitor 16.1 | RBBP9 inh conf 18.6
C=CCn1c(SCc2ccc(F)cc2)nnc1-c1sc2nc(C)cc(C)c2c1N	none (no result: WT yeast gro inh)
COc1cccc(-n2nc(C(N)=O)c(O)cc2=O)c1	none
Cc1cccc(-n2c(SCc3ccc(C#N)cc3)nnc2-c2c[nH]c3ccccc23)c1	none
CCCCNc1c2c3c(cccc3n(C)c1=O)C(=O)c1ccccc1-2	RBBP9 inhibitor 24.0, EBV gp42 inh 182.7, WT yeast gro inh 64.1 | RBBP9 inh conf 30.5
CCCc1nnc(NC(=O)CN2CCN(C)CC2)s1	RBBP9 inhibitor 16.7 | RBBP9 inh conf inactive
CNC(=S)Nc1ccc(C(N)=O)cc1	none
Cn1c(=O)c(NCCc2ccccc2)c2c3c(cccc31)C(=O)c1ccccc1-2	RBBP9 inhibitor 108.6, EBV gp42 inh active | RBBP9 inh conf 144.1
Cc1sc2nc(CSc3ccccc3)nc(NCCN(C)C)c2c1C	none
CC1(C)CC(=O)C(C=NCCN2CCN(C(=O)c3ccccc3)CC2)=C(O)C1	none
Cc1cc(C)cc(N(C(=O)c2csnn2)C(C(=O)NC(C)(C)C)c2cccs2)c1 (configuration not stated)	RBBP9 inhibitor 15.4 | RBBP9 inh conf inactive
CC1(N(O)/C=C2\C=CC=CC2=O)CCCCC1=O (configuration not stated)	none (no result: WT yeast gro inh)
C=CCN1C(=O)C(C)NC1=S (configuration not stated)	RBBP9 inhibitor 21.8 (no result: WT yeast gro inh) | RBBP9 inh conf inactive
COc1ccc(OCc2nn3c(-c4ccccn4)nnc3s2)cc1	RBBP9 inhibitor 14.7 | RBBP9 inh conf inactive
COc1ccc([N+](=O)[O-])cc1NC(=O)C(C)OC(=O)c1cccnc1 (configuration not stated)	none
CC1=NN(c2ccccc2)C(=O)C1C=Nc1ccc(N(C)C)cc1 (configuration not stated)	RBBP9 inhibitor 19.0 (no result: WT yeast gro inh) | RBBP9 inh conf 15.0
CC(C)(C)c1ccc(/C=C(\C#N)C(=O)NCCN2CCOCC2)cc1	none
COc1ccc(-n2c(Cc3cccn3C)nnc2SCC(=O)NC2CCCC2)cc1	RBBP9 inhibitor 19.0 | RBBP9 inh conf inactive
Cc1ccc(C)c(NC(=O)c2sc(Cl)nc2-c2ccccc2)c1	none
C=CCn1c(SCC(=O)Nc2ccc(-c3nc4ccc(C)cc4s3)cc2)nnc1-c1ccncc1	none
Cc1ccc(NC(=S)NCCc2ccc(F)cc2)c(C)c1	none
O=Nc1c(-c2cccc([N+](=O)[O-])c2)nc2ncccn12	RBBP9 inhibitor 21.1 (no result: WT yeast gro inh) | RBBP9 inh conf 24.1
O=C1C=CC(=O)N1CCNc1ncc(C(F)(F)F)cc1Cl	RBBP9 inhibitor 32.6, WT yeast gro inh 97.2 | RBBP9 inh conf 30.8
COc1cc(CNn2c(C)n[nH]c2=S)cc(Br)c1OCc1ccc(F)cc1	none
CN(C)CCCNc1cc(C(C)(C)C)nc2c(-c3ccccc3)cnn12	none (no result: WT yeast gro inh)
CC(=O)c1sc2nc(-c3ccco3)ccc2c1N	RBBP9 inhibitor 20.9 (no result: WT yeast gro inh) | RBBP9 inh conf 35.1
COc1ccc(OC)c(NC(=O)c2c(NC(=O)CCC(=O)O)sc3c2CCCCC3)c1	RBBP9 inhibitor 21.0 | RBBP9 inh conf inactive
NC(=O)c1ccccc1OCC(=O)Nc1ccc(Cl)c(Cl)c1	none (no result: WT yeast gro inh)
COc1ccc(NC(=O)c2cc(SC)ccc2Cl)cc1	none
COC(=O)c1cc(C(=O)c2ccccc2)n2c(=O)/c(=C\N(C)C)sc12	none (no result: WT yeast gro inh)
Cc1ccc(NC(=O)CSc2ncc3ccccn23)cc1	none
O=C(NCc1cccc(C(F)(F)F)c1)C1CC(c2ccc(C(F)(F)F)cc2)=NO1 (configuration not stated)	none (no result: RBBP9 inhibitor, WT yeast gro inh)
CCC1(C)Cc2ccccc2-c2nc3n(c(=O)c21)CCCCC3 (configuration not stated)	none
CN(C)c1ccc(Nc2nc(-c3cccnc3)cs2)cc1	RBBP9 inhibitor 20.4 | RBBP9 inh conf 22.0
CC(=O)C(=Nc1ccc(Cl)cc1Cl)NNc1cccc(Cl)c1	RBBP9 inhibitor 32.2 | RBBP9 inh conf inactive
Oc1cc(-n2cccn2)c(O)cc1-n1cccn1	RBBP9 inhibitor 63.0 (no result: WT yeast gro inh) | RBBP9 inh conf 75.6
COc1ccccc1Cn1c(C(C)C)nc2ccccc21	none (no result: WT yeast gro inh)
CC1(C)CC(=O)C(C=NCCN2CCN(C(=O)c3ccc(F)cc3)CC2)=C(O)C1	RBBP9 inhibitor 14.9 | RBBP9 inh conf inactive
CCNc1c2c3c(cccc3n(C)c1=O)C(=O)c1ccccc1-2	RBBP9 inhibitor 22.0 | RBBP9 inh conf 36.9
Cc1cc(O)c(-c2cc(O)c(C)cc2O)cc1O	RBBP9 inhibitor 46.8 (no result: WT yeast gro inh) | RBBP9 inh conf 73.4
C=CCNC(=O)c1onc(CSc2ccccn2)c1C(=O)NCC=C	none (no result: RBBP9 inhibitor, WT yeast gro inh)
Cc1cc(C)c(S(=O)(=O)Nc2cc(SCC(=O)O)c(O)c3ccccc23)cc1C	RBBP9 inhibitor 16.0 | RBBP9 inh conf 49.2
CC(=O)/C(=N/Nc1ccccc1[N+](=O)[O-])N1CCCc2ccccc21	none (no result: WT yeast gro inh)
CC(C)C(=O)N1CCN(c2ccc(NC(=O)c3ccc([N+](=O)[O-])o3)cc2)CC1	none
CC(=O)Nc1cccc(/C(C)=N/NC(=O)c2ccc(NS(=O)(=O)c3cccs3)cc2)c1	RBBP9 inhibitor 19.2 (no result: WT yeast gro inh) | RBBP9 inh conf inactive
Oc1ccc(NC(=S)N=Nc2c(O)[nH]c3ccc(Br)cc23)cc1	RBBP9 inhibitor 53.0 | RBBP9 inh conf 22.3
N#CCCN(C(=S)NC(=O)c1ccco1)c1ccccc1F	none
Cc1cccc(OCCCC(=O)Nc2ccc(N(C)C)cc2)c1	RBBP9 inhibitor 18.1 | RBBP9 inh conf 26.3
CC/C(=C\C(=O)c1ccncc1)Nc1ccc(O)cc1	RBBP9 inhibitor 47.0 | RBBP9 inh conf inactive
O=C1CCC(NC(=O)c2ccccc2)C(=O)N1 (configuration not stated)	none (no result: WT yeast gro inh)
COc1ccc(C(=O)N/C=C/n2cnc3cc(C(F)(F)F)ccc32)cc1	none (no result: WT yeast gro inh)
O=[N+]([O-])c1cc(C(F)(F)F)cc([N+](=O)[O-])c1Sc1n[nH]c(C(F)(F)F)n1	none (no result: WT yeast gro inh)
O=C(c1cc2c(s1)CCCC2)n1cccn1	RBBP9 inhibitor 42.2 | RBBP9 inh conf inactive

Screening data from PubChem.
